How the values were obtained:
RKO = test: Anticancer activity against human RKO cells assessed as inhibition of cell growth after 24 hrs by MTT assay; format: functional, cell-based
Procedure, shortened: (§1)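 MTT assay at 3,000 cells/well. Cells treated with DMSO or seven concentrations from 0.5 to 50 µM for 24, 48 or 72 h. MTT added 3 h before the end point; formazan dissolved in DMSO and read at 570 and 630 nm. IC50 is the concentration giving 50% growth inhibition. Media: PANC-1, BxPC3 and 1205Lu in DMEM; DU145 and A549 in RPMI 1640; HT29, HCT116 and RKO in McCoy's 5A, all with 10% FBS and pen/strep, at 37 °C and 5% CO2.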

A549 = test: Anticancer activity against human A549 cells assessed as inhibition of cell growth after 48 hrs by MTT assay; format: functional, cell-based; conditions: A549, 48 h; procedure, shortened: as §1
[1] = Anticancer activity against human 1205 Lu cells assessed as inhibition of cell growth after 72 hrs by MTT assay; format: functional, cell-based; procedure, shortened: as §1
HCT-116 [2] = test: Induction of apoptosis in human HCT116 cells assessed as late apoptotic cells at 2.5 uM after 24 hrs by annexin-V staining based flow cytometry analysis (reference value: 1.06%); format: functional
[3] = Anticancer activity against human 1205 Lu cells assessed as inhibition of cell growth after 24 hrs by MTT assay; format: functional, cell-based; procedure, shortened: as §1
[4] = Anticancer activity against human HCT116 cells assessed as inhibition of cell growth after 72 hrs by MTT assay; format: functional, cell-based; conditions: HCT-116, 72 h; procedure, shortened: as §1
HCT-116 [5] = test: Induction of apoptosis in human HCT116 cells assessed as early apoptotic cells at 5 uM after 24 hrs by caspase3/7 reagent based flow cytometry (reference value: 5.18%); format: functional
HCT-116 [6] = test: Induction of apoptosis in human HCT116 cells assessed as viable cells at 2.5 uM after 24 hrs by annexin-V staining based flow cytometry analysis (reference value: 90.38%); format: functional; conditions: HCT-116, 24 h, read-out: Activity
HCT-116 [7] = test: Induction of apoptosis in human HCT116 cells assessed as necrotic cells at 2.5 uM after 24 hrs by caspase3/7 reagent based flow cytometry (reference value: 4.14%); format: functional
HT-29 [8] = test: Anticancer activity against human HT-29 cells assessed as inhibition of cell growth after 24 hrs by MTT assay; format: functional, cell-based; conditions: HT-29, 24 h; procedure, shortened: as §1
[9] = Anticancer activity against human HCT116 cells assessed as inhibition of cell growth after 24 hrs by MTT assay; format: functional, cell-based; conditions: HCT-116, 24 h; procedure, shortened: as §1
HCT-116 [10] = test: Induction of apoptosis in human HCT116 cells assessed as necrotic cells at 5 uM after 24 hrs by annexin-V staining based flow cytometry analysis (reference value: 0.72%); format: functional
[11] = Induction of cell death in human HCT116 cells at 5 uM after 24 hrs by calcein-AM and ethidium homodimer-1 staining based flow cytometry analysis (reference value: 1.1%); format: functional, HCT-116
HCT-116 [12] = test: Decrease in number of viable cells in human HCT116 cells at 5 uM after 24 hrs by calcein-AM and ethidium homodimer-1 staining based flow cytometry analysis (reference value: 94.9%); format: functional
HT-29 [13] = test: Potency index, ratio IC50 of 5-FU to IC50 of compound for anticancer activity against human HT-29 cells; format: functional
Procedure, shortened: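 Colon lines (McCoy's 5A, 10% FBS, penicillin/streptomycin, 37 °C, 5% CO2) seeded at 3,000 cells/well and exposed 24, 48 or 72 h to DMSO or seven concentrations across 0.5–50 µM. MTT added 3 h before end; formazan dissolved in DMSO, absorbance read at 570 and 630 nm. IC50 (50% growth inhibition) from curve fitting; index is the 5-FU IC50 divided by the compound IC50.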

[14] = Anticancer activity against human PANC1 cells assessed as inhibition of cell growth after 72 hrs by MTT assay; format: functional, cell-based; conditions: PANC-1, 72 h; procedure, shortened: as §1
HCT-116 [15] = test: Reduction of XIAP level in human HCT116 cells after 24 hrs by western blot analysis; format: functional, cell-based
Procedure, shortened: (§2)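 HCT116 cells (6 × 10^5/well) treated with rising concentrations for 24 h. Lysed in RIPA with phosphatase and protease inhibitors and PMSF, cleared at 15,000 g for 10 min. Lysates resolved by SDS-PAGE, transferred to PVDF, probed overnight in the cold with primary antibodies, then peroxidase-linked secondary for 1–4 h at room temperature, detected by ECL; β-actin antibody used.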

[16] = Anticancer activity against human DU145 cells assessed as inhibition of cell growth after 24 hrs by MTT assay; format: functional, cell-based; conditions: DU-145, 24 h; procedure, shortened: as §1
HCT-116 [17] = test: Induction of apoptosis in human HCT116 cells assessed as necrotic cells at 1 uM after 24 hrs by annexin-V staining based flow cytometry analysis (reference value: 0.72%); format: functional
HCT-116 [18] = test: Induction of apoptosis in human HCT116 cells assessed as late apoptotic cells at 2.5 uM after 24 hrs by caspase3/7 reagent based flow cytometry (reference value: 2.28%); format: functional
HCT-116 [19] = test: Induction of apoptosis in human HCT116 cells assessed as early apoptotic cells at 5 uM after 24 hrs by annexin-V staining based flow cytometry analysis (reference value: 7.84%); format: functional
HCT-116 [20] = test: Induction of apoptosis in human HCT116 cells assessed as viable cells at 5 uM after 24 hrs by annexin-V staining based flow cytometry analysis (reference value: 90.38%); format: functional; conditions: HCT-116, 24 h, read-out: Activity
HCT-116 [21] = test: Induction of apoptosis in human HCT116 cells assessed as necrotic cells at 5 uM after 24 hrs by caspase3/7 reagent based flow cytometry (reference value: 4.14%); format: functional
[22] = Anticancer activity against human 1205 Lu cells assessed as inhibition of cell growth after 48 hrs by MTT assay; format: functional, cell-based; procedure, shortened: as §1
HCT-116 [23] = test: Reduction in Bcl2 level in human HCT116 cells after 24 hrs by western blot analysis; format: functional, cell-based; procedure, shortened: as §2
HCT-116 [24] = test: Induction of apoptosis in human HCT116 cells assessed as late apoptotic cells after 24 hrs by annexin-V staining based flow cytometry analysis; format: functional, cell-based
HCT-116 [25] = test: Induction of apoptosis in human HCT116 cells assessed as early apoptotic cells at 1 uM after 24 hrs by annexin-V staining based flow cytometry analysis (reference value: 7.84%); format: functional
HCT-116 [26] = test: Decrease in number of viable cells in human HCT116 cells at 2.5 uM after 24 hrs by calcein-AM and ethidium homodimer-1 staining based flow cytometry analysis (reference value: 94.9%); format: functional
HCT-116 [27] = test: Induction of apoptosis in human HCT116 cells assessed as late apoptotic cells at 5 uM after 24 hrs by annexin-V staining based flow cytometry analysis (reference value: 1.06%); format: functional

For `Br.Br.N=C(N)[Se]Cc1nc2ccccc2nc1C[Se]C(=N)N`, which IC50 (RKO) is on record?
Its IC50 is 3800 nM.

What about the IC50 (A549) of the same compound?
Its IC50 is 2000 nM.

And the IC50 [1]?
Its IC50 is 2200 nM.

And the Activity (HCT-116 [2])?
The Activity was 11.64%.

What about the IC50 [3] of the same compound?
The IC50 was 3300 nM.

And the IC50 [4]?
Its IC50 is 700 nM.

And the Activity (HCT-116 [5])?
The Activity was 27.66%.

What about the viability at 2.5 µM (HCT-116 [6]) of the same compound?
Its viability at 2.5 µM is 66.2%.

What about the Activity (HCT-116 [7]) of the same compound?
The Activity was 2.78%.

And the IC50 (HT-29 [8])?
The IC50 was 5000 nM.

What about the IC50 [9] of the same compound?
Its IC50 is 2900 nM.

What about the Activity (HCT-116 [10]) of the same compound?
Its Activity is 0.68%.

And the Activity [11]?
The Activity was 19.3%.

And the Activity (HCT-116 [12])?
The Activity was 73.4%.

What about the “Ratio IC50” value (HT-29 [13]) of the same compound?
The value was over 50.

What about the IC50 [14] of the same compound?
The IC50 was 2000 nM.

What about the Activity (HCT-116 [15]) of the same compound?
Its Activity is “Dose-dependent effect”.

What about the IC50 [16] of the same compound?
The IC50 was 2300 nM.

What about the Activity (HCT-116 [17]) of the same compound?
The Activity was 0.2%.

And the Activity (HCT-116 [18])?
The Activity was 5.72%.

What about the Activity (HCT-116 [19]) of the same compound?
Its Activity is 39.02%.

And the viability at 5 µM (HCT-116 [20])?
Its viability at 5 µM is 24.6%.

What about the Activity (HCT-116 [21]) of the same compound?
Its Activity is 5.96%.

What about the IC50 [22] of the same compound?
The IC50 was 2800 nM.

What about the Activity (HCT-116 [23]) of the same compound?
The Activity was “Dose-dependent effect”.

And the Activity (HCT-116 [24])?
Its Activity is “Dose-dependent effect”.

And the Activity (HCT-116 [25])?
Its Activity is 19.44%.

And the Activity (HCT-116 [26])?
The Activity was 92.2%.

What about the Activity (HCT-116 [27]) of the same compound?
Its Activity is 35.68%.

— ChEMBL document CHEMBL3779798, “Novel seleno- and thio-urea derivatives with potent in vitro activities against several cancer cell lines” (Eur J Med Chem, 2016)
